In ChEMBL document CHEMBL4387708, “Enhancement of Benzothiazoles as Pteridine Reductase-1 Inhibitors for the Treatment of Trypanosomatidic Infections” (J Med Chem, 2019):
pEC50, pIC50: −log10 of the molar value. The source made the active and inactive calls. The calls are words filed in the database; no cut-off is given here.

What was measured:
Cytochrome P450 2D6 = Cytochrome P450 2D6 (Homo sapiens, UniProt P10635); assay: Inhibition of human CYP2D6 expressed in baculovirus infected insect cells using beetle D-luciferin as substrate preincubated for 30 mins followed by NADPH addition and measured after 30 mins by CYP450-Glo assay
Pteridine reductase 1 = molecular target: T1, Pteridine reductase 1 (Leishmania major, UniProt Q01782); assay: Inhibition of Leishmania major pteridine reductase 1 using di-hydrobiopterine as substrate in presence of NADPH; details: for pIC50: read-out: IC50
T1 sequence (Q01782 whole entry): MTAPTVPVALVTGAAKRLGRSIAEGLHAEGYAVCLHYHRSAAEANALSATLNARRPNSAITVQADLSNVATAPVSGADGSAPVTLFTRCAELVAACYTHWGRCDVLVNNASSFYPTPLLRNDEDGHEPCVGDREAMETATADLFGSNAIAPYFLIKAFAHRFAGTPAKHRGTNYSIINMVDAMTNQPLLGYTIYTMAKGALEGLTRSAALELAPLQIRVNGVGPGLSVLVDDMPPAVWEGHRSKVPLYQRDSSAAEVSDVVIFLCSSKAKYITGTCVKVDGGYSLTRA
Summary of the method: (§1)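 Photometric PTR1 assay with NADPH and dihydrobiopterin substrate. H₄B formation is coupled non-enzymatically to cytochrome c reduction, read as signal increase at 550 nm.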

[1] = Cytotoxicity against human A549 cells after 48 hrs by Celltiter-glo assay; format: cell-based
[2] = molecular target: Voltage-gated inwardly rectifying potassium channel KCNH2 (Homo sapiens, UniProt Q12809); assay: Displacement of Tracer Red from human ERG by fluorescence polarization assay
[3] = Inhibition of N-terminal His-tagged Trypanosoma brucei pteridine reductase 1 using di-hydrobiopterine as substrate measured at 1 min interval for 50 mins in presence of NADPH; summary of the method: as §1
Cytochrome P450 1A2 = molecular target: T2, Cytochrome P450 1A2 (Homo sapiens, UniProt P05177); assay: Inhibition of human CYP1A2 expressed in baculovirus infected insect cells using beetle D-luciferin as substrate preincubated for 30 mins followed by NADPH addition and measured after 30 mins by CYP450-Glo assay
T2 sequence (P05177 whole entry): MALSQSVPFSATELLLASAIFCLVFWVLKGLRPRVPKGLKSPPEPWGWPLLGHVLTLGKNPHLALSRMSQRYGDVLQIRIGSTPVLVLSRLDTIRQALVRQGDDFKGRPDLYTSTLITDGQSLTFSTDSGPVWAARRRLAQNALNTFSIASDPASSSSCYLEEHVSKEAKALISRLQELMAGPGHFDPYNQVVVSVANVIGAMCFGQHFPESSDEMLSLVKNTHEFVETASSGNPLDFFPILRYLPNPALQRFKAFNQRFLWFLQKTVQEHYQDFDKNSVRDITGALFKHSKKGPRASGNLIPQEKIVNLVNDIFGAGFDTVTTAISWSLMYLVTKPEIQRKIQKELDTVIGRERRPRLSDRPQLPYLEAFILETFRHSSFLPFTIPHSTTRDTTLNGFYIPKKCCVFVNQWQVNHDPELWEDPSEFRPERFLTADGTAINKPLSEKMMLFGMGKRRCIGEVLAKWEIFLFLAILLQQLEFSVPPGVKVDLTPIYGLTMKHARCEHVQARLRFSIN

Trypanosoma brucei [4] = assay: Growth inhibition of Trypanosoma brucei bloodstream forms at 10 uM measured after 72 hrs by resazurin-based fluorescence assay relative to control; format: organism-based; details: Trypanosoma brucei, read-out: GI
Trypanosoma brucei [5] = assay: Inhibition of PTR1 in Trypanosoma brucei bloodstream forms assessed as potentiation of methotrexate-induced parasitic cell growth inhibition at 10 uM measured after 72 hrs by resazurin-based fluorescence assay (reference value: 19 +/- 6%)
Summary of the method: (§2)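 Bloodstream-form T. brucei resazurin assay: 72 h at 37 °C, 5% CO₂, then fluorescence at ex 540/em 620 nm. Benzothiazole was tested at 10 μM alone and with 4 μM methotrexate. The index is the combination's activity divided by the sum of the activities of 10 μM benzothiazole and 4 μM methotrexate given separately.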

[6] = Cytotoxicity against human U2OS cells assessed as reduction in cell number; format: cell-based
Cytochrome P450 2C19 = Cytochrome P450 2C19 (Homo sapiens, UniProt P33261); assay: Inhibition of human CYP2C19 expressed in baculovirus infected insect cells using beetle D-luciferin as substrate preincubated for 30 mins followed by NADPH addition and measured after 30 mins by CYP450-Glo assay
[7] = molecular target: T3, Pteridine reductase 1 (Leishmania major) (UniProt Q01782); assay: Inhibition of Leishmania major pteridine reductase 1 at 50 uM using di-hydrobiopterine as substrate in presence of NADPH relative to control; summary of the method: as §1
T3 sequence (whole entry): T1 sequence (Q01782 whole entry)

Leishmania infantum = assay: Growth inhibition of luciferase expressing Leishmania infantum axenic amastigotes infected in human THP1 cells at 10 uM measured after 72 hrs by steady-glo luminescence assay relative to control; format: organism-based; details: for growth inhibition (GI): leishmania infantum, 72 h, 10 µM; for inhibition at 10 µM: Leishmania infantum, THP-1, 72 h, read-out: GI
Cytochrome P450 3A4 = Cytochrome P450 3A4 (Homo sapiens, UniProt P08684); assay: Inhibition of human CYP3A4 expressed in baculovirus infected insect cells using beetle D-luciferin as substrate preincubated for 30 mins followed by NADPH addition and measured after 30 mins by CYP450-Glo assay
[8] = Mitochondrial toxicity in human 786-O cells measured after 6 hrs by MitoTracker Red chloromethyl-X-rosamine based assay; format: cell-based, 786-0
[9] = Cytotoxicity against human THP1 cells after 72 hrs by MTT assay; format: cell-based, THP-1; details: read-out: NOAEL
Trypanosoma cruzi = assay: Growth inhibition of trypomastigote form of Trypanosoma cruzi Y infected in human U2OS cells at 50 uM measured after 72 hrs by DRAQ5 DNA dye based confocal microscopic analysis relative to control; format: organism-based; details: Trypanosoma cruzi, Y, U2OS, read-out: GI
Cytochrome P450 2C9 = Cytochrome P450 2C9 (Homo sapiens, UniProt P11712); assay: Inhibition of human CYP2C9 expressed in baculovirus infected insect cells using beetle D-luciferin as substrate preincubated for 30 mins followed by NADPH addition and measured after 30 mins by CYP450-Glo assay
Trypanosoma brucei [10] = assay: Inhibition of N-terminal His-tagged Trypanosoma brucei pteridine reductase 1 at 50 uM using di-hydrobiopterine as substrate measured at 1 min interval for 50 mins in presence of NADPH relative to control; summary of the method: as §1
[11] = Selectivity ratio of IC50 for Leishmania major pteridine reductase 1 to IC50 for N-terminal His-tagged Trypanosoma brucei pteridine reductase 1
Trypanosoma brucei [12] = assay: Inhibition of PTR1 in Trypanosoma brucei bloodstream forms assessed as potentiation of methotrexate-induced parasitic cell growth inhibition by measuring potentiation index at 10 uM measured after 72 hrs by resazurin-based fluorescence assay relative to control (methotrexate); format: functional; summary of the method: as §2
Trypanosoma brucei [13] = assay: Growth inhibition of Trypanosoma brucei bloodstream forms measured after 72 hrs by resazurin-based fluorescence assay; format: organism-based
Summary of the method: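 Mid-log bloodstream-form T. brucei were seeded at a final 5 x 10^3/mL in supplemented HMI-9 with serial compound dilutions. Cultures ran 72 h at 37 °C, 5% CO₂, then 4 h more after resazurin. Fluorescence was read at ex 540/em 620 nm, and EC₅₀ was fitted by non-linear regression.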

Sequence of Cytochrome P450 2D6 (P10635 whole entry): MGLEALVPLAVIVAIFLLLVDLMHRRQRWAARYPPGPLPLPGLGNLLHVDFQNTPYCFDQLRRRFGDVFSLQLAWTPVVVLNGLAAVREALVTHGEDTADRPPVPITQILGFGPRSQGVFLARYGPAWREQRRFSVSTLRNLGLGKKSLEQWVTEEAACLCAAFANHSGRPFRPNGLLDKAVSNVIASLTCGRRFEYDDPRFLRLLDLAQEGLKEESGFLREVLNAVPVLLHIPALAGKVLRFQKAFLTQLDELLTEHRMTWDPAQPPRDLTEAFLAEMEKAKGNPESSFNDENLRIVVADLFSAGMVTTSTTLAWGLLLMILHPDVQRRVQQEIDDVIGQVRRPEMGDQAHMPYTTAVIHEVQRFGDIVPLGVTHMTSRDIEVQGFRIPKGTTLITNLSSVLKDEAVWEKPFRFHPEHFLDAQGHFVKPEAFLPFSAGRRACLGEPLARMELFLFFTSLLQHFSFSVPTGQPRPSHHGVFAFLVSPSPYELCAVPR
Sequence of Voltage-gated inwardly rectifying potassium channel KCNH2 (Q12809 whole entry): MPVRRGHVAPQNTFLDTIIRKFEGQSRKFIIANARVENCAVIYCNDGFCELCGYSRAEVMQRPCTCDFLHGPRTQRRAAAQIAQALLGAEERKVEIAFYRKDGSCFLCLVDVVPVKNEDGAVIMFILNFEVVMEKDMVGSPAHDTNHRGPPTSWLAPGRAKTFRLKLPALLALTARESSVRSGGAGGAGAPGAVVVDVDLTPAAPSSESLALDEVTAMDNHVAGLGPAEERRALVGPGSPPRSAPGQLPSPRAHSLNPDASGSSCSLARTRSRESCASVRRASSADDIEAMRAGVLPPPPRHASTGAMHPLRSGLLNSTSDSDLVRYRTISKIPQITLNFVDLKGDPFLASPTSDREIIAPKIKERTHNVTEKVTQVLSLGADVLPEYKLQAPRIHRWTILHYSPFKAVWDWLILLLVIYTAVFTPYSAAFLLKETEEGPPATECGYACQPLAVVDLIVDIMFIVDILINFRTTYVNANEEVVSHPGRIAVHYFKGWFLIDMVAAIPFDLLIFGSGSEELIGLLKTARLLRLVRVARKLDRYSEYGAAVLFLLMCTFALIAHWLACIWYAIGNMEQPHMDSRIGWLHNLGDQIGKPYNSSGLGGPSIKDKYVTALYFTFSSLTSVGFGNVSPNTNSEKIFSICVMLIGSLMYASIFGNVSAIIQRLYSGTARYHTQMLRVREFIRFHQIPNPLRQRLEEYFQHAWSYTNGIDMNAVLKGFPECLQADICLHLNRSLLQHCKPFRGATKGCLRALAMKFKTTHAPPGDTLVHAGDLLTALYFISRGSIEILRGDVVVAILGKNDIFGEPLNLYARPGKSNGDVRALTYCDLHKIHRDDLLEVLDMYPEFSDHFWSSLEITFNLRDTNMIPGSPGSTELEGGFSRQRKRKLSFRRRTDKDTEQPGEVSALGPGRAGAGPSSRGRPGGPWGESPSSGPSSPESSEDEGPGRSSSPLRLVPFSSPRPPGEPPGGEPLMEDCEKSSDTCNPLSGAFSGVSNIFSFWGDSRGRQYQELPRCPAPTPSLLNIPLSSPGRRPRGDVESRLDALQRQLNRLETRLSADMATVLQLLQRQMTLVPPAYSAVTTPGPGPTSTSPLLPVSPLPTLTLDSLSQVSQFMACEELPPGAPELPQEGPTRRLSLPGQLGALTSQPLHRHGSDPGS
Sequence of Cytochrome P450 2C9 (P11712 whole entry): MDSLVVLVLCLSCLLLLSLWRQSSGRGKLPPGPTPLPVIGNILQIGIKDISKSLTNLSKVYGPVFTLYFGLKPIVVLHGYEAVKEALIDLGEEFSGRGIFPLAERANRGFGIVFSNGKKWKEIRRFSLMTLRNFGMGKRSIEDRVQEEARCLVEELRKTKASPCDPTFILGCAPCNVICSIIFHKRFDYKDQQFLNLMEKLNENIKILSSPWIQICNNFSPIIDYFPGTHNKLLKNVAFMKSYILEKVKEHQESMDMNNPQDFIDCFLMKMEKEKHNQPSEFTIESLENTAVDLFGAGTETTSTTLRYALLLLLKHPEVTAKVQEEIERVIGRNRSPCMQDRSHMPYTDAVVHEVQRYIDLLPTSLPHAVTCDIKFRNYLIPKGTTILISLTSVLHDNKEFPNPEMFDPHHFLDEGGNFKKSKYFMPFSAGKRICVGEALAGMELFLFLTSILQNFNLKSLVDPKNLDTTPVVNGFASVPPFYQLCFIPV
Sequence of Cytochrome P450 2C19 (P33261 whole entry): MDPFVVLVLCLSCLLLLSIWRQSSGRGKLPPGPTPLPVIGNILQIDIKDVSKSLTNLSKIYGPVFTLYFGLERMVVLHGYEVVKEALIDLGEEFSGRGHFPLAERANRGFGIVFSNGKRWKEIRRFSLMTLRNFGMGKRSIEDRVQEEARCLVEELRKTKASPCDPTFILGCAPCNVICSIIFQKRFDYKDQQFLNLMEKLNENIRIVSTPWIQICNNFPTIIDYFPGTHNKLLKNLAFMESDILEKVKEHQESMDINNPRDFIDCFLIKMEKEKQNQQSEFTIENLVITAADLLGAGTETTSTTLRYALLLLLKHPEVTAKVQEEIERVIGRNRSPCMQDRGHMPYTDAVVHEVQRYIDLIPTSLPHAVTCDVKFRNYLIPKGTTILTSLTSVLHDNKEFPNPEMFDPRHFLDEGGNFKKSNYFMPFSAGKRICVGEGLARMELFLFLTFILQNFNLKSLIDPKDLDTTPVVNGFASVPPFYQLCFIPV
Sequence of Cytochrome P450 3A4 (P08684 whole entry): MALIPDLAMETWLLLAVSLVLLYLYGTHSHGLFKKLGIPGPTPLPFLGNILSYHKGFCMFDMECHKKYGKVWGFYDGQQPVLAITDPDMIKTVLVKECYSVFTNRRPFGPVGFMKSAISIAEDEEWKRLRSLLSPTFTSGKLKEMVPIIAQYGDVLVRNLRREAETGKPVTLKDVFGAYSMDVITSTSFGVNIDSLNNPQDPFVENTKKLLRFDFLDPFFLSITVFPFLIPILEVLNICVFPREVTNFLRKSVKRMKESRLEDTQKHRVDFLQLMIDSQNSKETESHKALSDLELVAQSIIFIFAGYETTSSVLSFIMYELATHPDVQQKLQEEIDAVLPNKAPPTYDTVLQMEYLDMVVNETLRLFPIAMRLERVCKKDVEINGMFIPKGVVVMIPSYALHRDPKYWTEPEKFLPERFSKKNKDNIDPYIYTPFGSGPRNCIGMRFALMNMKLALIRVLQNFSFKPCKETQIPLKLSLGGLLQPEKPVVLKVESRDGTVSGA

pIC50 (Cytochrome P450 2D6)	pIC50 (Pteridine reductase 1)	pIC50 [3]	pIC50 (Cytochrome P450 1A2)	growth inhibition (GI) (Trypanosoma brucei [5]) [%]	pIC50 (Cytochrome P450 2C19)	inhibition [7]	pIC50 (Cytochrome P450 3A4)	pIC50 (Cytochrome P450 2C9)	inhibition (Trypanosoma brucei [10]) [%]	Ratio IC50 [11]	Compound	GI50 at 48 h [1] [µM]	pIC50 [2]	inhibition at 10 µM (Trypanosoma brucei [4]) [%]	GI50 [6] [µM]	growth inhibition (GI) (Leishmania infantum)	IC50 at 6 h [8] [µM]	MNTC at 72 h [9] [µM]	inhibition at 50 µM (Trypanosoma cruzi) [%]	Ratio (Trypanosoma brucei [12])	other results
> 5.00	4.82	6.03	< 4.60	93	> 5.00	> 60%	> 5.00	< 4.60	> 60	2 to 100	COC(=O)C1CCN(C(=O)c2ccc(CSc3ccc4nc(N)sc4c3)cc2)CC1	> 25	< 4.60	42 to 53	> 25	Non-Toxic	> 25	> 25	16.3	1.3	–
> 5.00	4.32	6.04	4.60 to 5.00	69	> 5.00	> 60%	> 5.00	> 5.00	> 60	2 to 100	COC(=O)c1ccc(CSc2ccc3nc(N)sc3c2)cc1	> 25	< 4.60	7 to 17	> 25	Non-Toxic	> 25	10 to 25	23	2.7	–
> 5.00	4.91	6.46	< 4.60	63	> 5.00	> 60%	> 5.00	4.60 to 5.00	> 60	2 to 100	N#Cc1ccc(CSc2ccc3nc(N)sc3c2)cc1	> 25	–	29 to 35	> 25	Non-Toxic	< 10	> 25	27.3	1.3	–
< 4.60	4.06	6.17	< 4.60	80	> 5.00	> 60%	4.60 to 5.00	< 4.60	> 60	2 to 100	N#Cc1ccc(COc2ccc3nc(N)sc3c2)cc1	10 to 25	< 4.60	21 to 27	> 25	Non-Toxic	> 25	10 to 25	15.4	2	–
> 5.00	–	4.80	< 4.60	–	> 5.00	inactive	> 5.00	> 5.00	> 60	2 to 100	COc1ccc(CN(Cc2ccc(Cl)c(Cl)c2)C(=O)c2ccc3nc(N)sc3c2)cc1OC	> 25	< 4.60	> 60	> 25	–	10 to 25	10 to 25	47.9	–	IC50 (Pteridine reductase 1): Not Active; inhibition at 10 µM (Leishmania infantum): 9%; pEC50 (Trypanosoma brucei [13]): 5.01
< 4.60	5.72	6.30	< 4.60	33	< 4.60	> 60%	< 4.60	< 4.60	> 60	2 to 100	Nc1nc2ccc(SC(F)(F)F)cc2s1	< 10	4.60 to 5.00	11	> 25	Non-Toxic	> 25	10 to 25	37.4	1.1	–
< 4.60	–	–	< 4.60	–	< 4.60	8.7%	< 4.60	< 4.60	11.8	2 to 100	Nc1nc2c(O)cc(C(=O)NCc3ccc(Cl)c(Cl)c3)cc2s1	> 25	< 4.60	> 60	> 25	–	> 25	> 25	42	–	inhibition at 10 µM (Leishmania infantum): 24%; pEC50 (Trypanosoma brucei [13]): 5.23
4.60 to 5.00	–	5.47	> 5.00	89	> 5.00	inactive	> 5.00	< 4.60	> 60	2 to 100	Nc1nc2ccc(OCc3ccc(Cl)c(Cl)c3)cc2s1	> 25	< 4.60	42 to 55	> 25	Non-Toxic	> 25	> 25	7.24	1.2	IC50 (Pteridine reductase 1): Not Active
> 5.00	4.52	6.30	< 4.60	80	> 5.00	> 60%	> 5.00	> 5.00	> 60	2 to 100	Nc1nc2ccc(SCc3ccc(C(=O)NCc4ccccc4)cc3)cc2s1	< 10	< 4.60	26 to 33	> 25	Non-Toxic	> 25	10 to 25	19.2	1.6	–
> 5.00	5.00	6.05	4.60 to 5.00	65	> 5.00	> 60%	> 5.00	< 4.60	> 60	2 to 100	Nc1nc2ccc(SCc3ccc(Cl)c(Cl)c3)cc2s1	10 to 25	< 4.60	41 to 46	> 25	Non-Toxic	> 25	> 25	21.4	1.1	–
